Experimental data from ChEMBL document CHEMBL4251758, “Small Molecule Inhibition of MicroRNA miR-21 Rescues Chemosensitivity of Renal-Cell Carcinoma to Topotecan” (J Med Chem, 2018).
The source made the active and inactive calls. The rule behind the calls is not given here.

How the values were obtained:
U-87 MG = test: Cytotoxicity against human U87 cells after 72 hrs by XTT assay; type: functional, cell-based, U-87MG ATCC
Procedure, shortened: (§1)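 Cells seeded at 500 per well, incubated overnight, then exposed to increasing compound concentrations (0.1% DMSO final, DMSO control) in triplicate for 72 h. Activated XTT added; absorbance read at 450 nm with 630 nm background at start and after 4 h at 37 °C, 5% CO2. Change normalized to DMSO as % viability; IC50 from variable-slope sigmoidal fit; three independent measurements.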

microRNA 21 [1] = test: Inhibition of miR-21 RNA in human A498 cells assessed as potentiation of topotecan-induced cytotoxicity after 72 hrs by XTT assay; type: cell-based
Procedure, shortened: (§2)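 The chemotherapeutic agent (topotecan) was titrated while the miR-21 inhibitor was held at a fixed concentration, 0.1% DMSO final, in triplicate. Cells were seeded at 500 per well and treated after overnight attachment. After 72 h, XTT was read at 450 nm (630 nm background) at start and after 4 h. Signal normalized to DMSO; IC50 from variable-slope sigmoidal fit.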

[2] = Inhibition of miR-221 RNA (unknown origin) transfected in human PC3 cells at 10 uM after 48 hrs by Bright-Glo luciferase reporter gene assay; type: cell-based
microRNA 21 [3] = test: Inhibition of miR-21 RNA in human A498 cells assessed as potentiation of topotecan-induced inhibition of colony formation by measuring reduction in topotecan IC50 at 10 uM after 2 weeks by crystal violet staining-based microscopic analysis relative to topotecan alone; type: cell-based
Procedure, shortened: (§3)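 A498 cells, 10,000 per well, seeded in 0.45% low-melt agarose in DMEM over a 0.7% agarose base layer, containing increasing compound concentrations or DMSO (0.1% final), in triplicate. For combinations, the inhibitor was held at 10 μM. After 2 weeks, colonies were stained with 0.1% crystal violet and imaged by z-stack microscopy. Colony counts were normalized to DMSO; IC50 from sigmoidal fit.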

[4] = biological target: Luciferin 4-monooxygenase (Photinus pyralis) (UniProt P08659); test: Inhibition of firefly luciferase activity up to 50 uM
HeLa [5] = test: Effect on primary miR-21 expression levels in human HeLa cells at 10 uM after 48 hrs by qRT-PCR analysis; type: functional, cell-based
Procedure, shortened: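 HeLa cells were treated with 10 μM compound or DMSO (1% final) for 48 h, then RNA was isolated. 50 ng RNA was reverse-transcribed with iScript. TaqMan qPCR used pri-miR-21 and GAPDH primers. Triplicate Ct values were normalized to GAPDH and to DMSO controls by the 2−ΔΔCt method.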

microRNA 21 [6] = test: Inhibition of miR-21 RNA in human A498 cells assessed as potentiation of topotecan-induced cytotoxicity by measuring reduction in topotecan IC50 at 10 uM after 72 hrs by XTT assay relative to topotecan alone; type: cell-based; procedure, shortened: as §2
A498 [7] = test: Induction of apoptosis in human A498 cells assessed as increase in caspase-3/7 activity at 10 uM after 24 hrs by Caspase-Glo 3/7 assay relative to control; type: functional
Procedure, shortened: (§4)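 A498 cells, 10,000 per well, treated after overnight attachment for 24 h with DMSO (0.1%), 400 nM topotecan, 10 μM inhibitor, or topotecan plus inhibitor at those levels. Caspase-3/7 activity read by Caspase-Glo 3/7 luminescence and normalized to DMSO. At least three independent experiments; unpaired t test.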

HeLa [8] = test: Inhibition of miR-182 RNA (unknown origin) transfected in human HeLa cells at 10 uM after 48 hrs by Bright-Glo luciferase reporter gene assay; type: cell-based
A498 [9] = test: Cytotoxicity against human A498 cells after 72 hrs by XTT assay; type: functional, cell-based; details: A498, 72 h; procedure, shortened: as §1
microRNA 21 [10] = test: Inhibition of miR-21 RNA in human A498 cells assessed as potentiation of topotecan-induced inhibition of colony formation by measuring topotecan IC50 at 10 uM after 2 weeks by crystal violet staining-based microscopic analysis (reference value: 2 uM); type: cell-based; procedure, shortened: as §3
microRNA 21 [11] = test: Inhibition of miR-21 RNA in human A498 cells assessed as potentiation of topotecan-induced apoptosis by measuring increase in caspase-3/7 activity at 10 uM after 24 hrs by Caspase-Glo 3/7 assay relative to control; type: cell-based; set-up: scale not given: the % may be the effect or the level left; procedure, shortened: as §4
microRNA 21 [12] = test: Inhibition of promoter activity of miR-21 RNA (unknown origin) transfected in human HeLa cells at 10 uM after 48 hrs by Bright-Glo luciferase reporter gene assay; type: cell-based
Procedure, shortened: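 HeLa cells, 10,000 per well, treated after overnight attachment with 10 μM compound or DMSO (0.1% final) in triplicate for 48 h. Cells were then transfected for 3 h with 100 ng pGL4-miR21P (miR-21 promoter driving firefly luciferase) or empty pGL4.10. Medium was replaced with compound-containing medium for a further 24 h, followed by Bright-Glo luminescence read.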

microRNA 21 [13] = test: Inhibition of miR-21 RNA in human HeLa cells harboring miR-21 binding sequence in 3'-UTR of firefly luciferase gene assessed as increase in luciferase expression incubated for 48 hrs by Bright-Glo luciferase reporter gene assay; type: cell-based
Procedure, shortened: (§5)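 HeLa-miR21-Luc stable line (miR-21 site in the firefly luciferase 3′-UTR), 1000 cells per well. Compound or DMSO (0.1% final) added after overnight attachment, in triplicate, for 48 h. Bright-Glo luminescence was normalized to XTT viability (450 nm) and expressed as fold change relative to DMSO. At least three independent experiments.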

microRNA 21 [14] = test: Inhibition of miR-21 RNA in human A498 cells assessed as potentiation of topotecan-induced apoptosis by measuring increase in caspase-3/7 activity at 10 uM after 24 hrs by Caspase-Glo 3/7 assay relative to topotecan alone; type: cell-based; procedure, shortened: as §4
[15] = Inhibition of miR-122 RNA (unknown origin) transfected in human Huh7-psiCHECK-miR122 cells at 10 uM incubated for 48 hrs by Bright-Glo luciferase reporter gene assay
HCT-116 = test: Cytotoxicity against human HCT116 cells after 72 hrs by XTT assay; type: functional, cell-based; details: HCT-116, 72 h; procedure, shortened: as §1
microRNA 21 [16] = test: Inhibition of miR-21 RNA in human HeLa cells harboring miR-21 binding sequence in 3'-UTR of firefly luciferase gene assessed as increase in luciferase expression incubated for 48 hrs by Bright-Glo luciferase reporter gene assay relative to control; type: cell-based; procedure, shortened: as §5
SK-OV-3 = test: Decrease in mature miR-21 expression levels in human SKOV3 cells at 10 uM after 48 hrs by qRT-PCR analysis; type: functional, cell-based
NIH3T3 = test: Potentiation of topotecan-induced cytotoxicity in mouse NIH/3T3 cells at 1 to 10 uM after 72 hrs by XTT assay; type: cell-based; details: nih3t3, 72 h; procedure, shortened: as §2
MCF7 = test: Cytotoxicity against human MCF7 cells after 72 hrs by XTT assay; type: functional, cell-based; details: MCF7, 72 h; procedure, shortened: as §1
MIA PaCa-2 = test: Cytotoxicity against human MIAPaCa2 cells after 72 hrs by XTT assay; type: functional, cell-based; details: MIA PaCa-2, 72 h; procedure, shortened: as §1
microRNA 21 [17] = test: Inhibition of miR-21 RNA in human A498 cells assessed as potentiation of topotecan-induced cytotoxicity by measuring topotecan IC50 at 10 uM after 72 hrs by XTT assay (reference value: 1 uM); type: cell-based; procedure, shortened: as §2

Luciferin 4-monooxygenase (Photinus pyralis), sequence (P08659 whole entry): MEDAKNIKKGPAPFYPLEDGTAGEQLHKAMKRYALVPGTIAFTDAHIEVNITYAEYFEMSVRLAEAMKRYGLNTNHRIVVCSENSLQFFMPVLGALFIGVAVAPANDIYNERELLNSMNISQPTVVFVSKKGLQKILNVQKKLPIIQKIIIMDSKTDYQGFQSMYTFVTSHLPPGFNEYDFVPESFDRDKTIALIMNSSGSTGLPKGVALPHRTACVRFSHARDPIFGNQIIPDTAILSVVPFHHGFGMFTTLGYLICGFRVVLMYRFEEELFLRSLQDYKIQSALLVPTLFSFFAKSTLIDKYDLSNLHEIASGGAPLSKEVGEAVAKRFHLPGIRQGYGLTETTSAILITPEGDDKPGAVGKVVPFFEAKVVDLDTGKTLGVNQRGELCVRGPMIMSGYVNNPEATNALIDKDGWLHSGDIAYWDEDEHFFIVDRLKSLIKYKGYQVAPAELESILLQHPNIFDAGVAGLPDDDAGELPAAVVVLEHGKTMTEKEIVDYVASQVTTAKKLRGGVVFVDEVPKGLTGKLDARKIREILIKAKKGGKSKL

With `C#CCOc1ccc(-c2noc(-c3nnn(-c4cccc(/C(C)=N/O)c4)c3N)n2)cc1` the IC50 (U-87 MG) was 3.3 µM, the inhibition (microRNA 21 [1]) was “Dose-dependent effect” and the inhibition [2] was “inactive”. For the same compound, the fold change (FC) (microRNA 21 [3]) was 27, the inhibition [4] was “inactive” and the Activity (HeLa [5]) was “inactive”. The fold change (FC) (microRNA 21 [6]) was 11, the Activity (A498 [7]) was 20% and the inhibition (HeLa [8]) was “inactive”. For the same compound, the IC50 (A498 [9]) was greater than 100 µM, the IC50 (microRNA 21 [10]) was 0.074 µM and the Activity (microRNA 21 [11]) was 512%. The inhibition (microRNA 21 [12]) was “inactive”, the EC50 (microRNA 21 [13]) was 5.3 µM and the inhibition (microRNA 21 [13]) was “Dose-dependent effect”. The fold change (FC) (microRNA 21 [14]) was 1.6, the inhibition [15] was “inactive” and the IC50 (HCT-116) was 5.9 µM. For the same compound, the fold change (FC) (microRNA 21 [16]) was 12.2, the Activity (SK-OV-3) was “inactive” and the Activity (NIH3T3) was “Non-Toxic”. For the same compound, the IC50 (MCF7) was 4.5 µM, the IC50 (MIA PaCa-2) was 6.7 µM and the IC50 (microRNA 21 [17]) was 0.09 µM.
